ChEMBL document CHEMBL1147141, “Potent nonpeptide antagonists of the bradykinin B1 receptor: structure-activity relationship studies with novel diaminochroman carboxamides” (J Med Chem, 2007)

What was measured:
[1] = Clearance in Sprague-Dawley rat at 1 mg/kg, iv; format: ADME, organism-based; parameters: dose 1 mg/kg, route intravenous; conditions: in vivo
Procedure, shortened: (§1)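 Male Sprague-Dawley rats (225-280 g) with femoral and jugular vein cannulae were fasted overnight. They received an i.v. bolus of 1 mg/kg in 100% DMSO, prepared on the dosing day, n = 3. Blood was drawn via jugular cannula over 6 or 8 h into heparin. Plasma was acetonitrile-precipitated and measured by LC-MS/MS (positive MRM). Parameters were noncompartmental and reported with SEM.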

[2] = Oral bioavailability in Sprague-Dawley rat at 3 mg/kg, po; format: ADME, organism-based; conditions: in vivo
[3] = Metabolic stability in rat liver microsomes; format: ADME, Microsome; conditions: read-out: Stability
[4] = Metabolic stability in human liver microsomes; format: ADME, Microsome; conditions: read-out: Stability
B1 bradykinin receptor [5] = target: T1, B1 bradykinin receptor (Oryctolagus cuniculus, UniProt P48748); assay: Antagonist activity at rabbit bradykinin B1 receptor; format: functional
T1 sequence (P48748 whole entry): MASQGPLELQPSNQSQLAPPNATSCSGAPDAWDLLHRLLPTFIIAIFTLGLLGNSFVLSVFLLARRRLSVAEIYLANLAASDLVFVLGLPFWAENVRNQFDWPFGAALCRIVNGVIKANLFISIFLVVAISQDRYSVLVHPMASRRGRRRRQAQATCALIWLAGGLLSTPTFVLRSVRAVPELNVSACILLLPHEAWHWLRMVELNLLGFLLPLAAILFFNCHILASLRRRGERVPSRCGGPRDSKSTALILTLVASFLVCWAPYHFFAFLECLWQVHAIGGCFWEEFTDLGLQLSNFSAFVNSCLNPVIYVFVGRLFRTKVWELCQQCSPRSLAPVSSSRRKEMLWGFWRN

B1 bradykinin receptor [6] = target: T2, B1 bradykinin receptor (Rattus norvegicus, UniProt P97583); assay: Antagonist activity at rat bradykinin B1 receptor; format: functional
T2 sequence (P97583 whole entry): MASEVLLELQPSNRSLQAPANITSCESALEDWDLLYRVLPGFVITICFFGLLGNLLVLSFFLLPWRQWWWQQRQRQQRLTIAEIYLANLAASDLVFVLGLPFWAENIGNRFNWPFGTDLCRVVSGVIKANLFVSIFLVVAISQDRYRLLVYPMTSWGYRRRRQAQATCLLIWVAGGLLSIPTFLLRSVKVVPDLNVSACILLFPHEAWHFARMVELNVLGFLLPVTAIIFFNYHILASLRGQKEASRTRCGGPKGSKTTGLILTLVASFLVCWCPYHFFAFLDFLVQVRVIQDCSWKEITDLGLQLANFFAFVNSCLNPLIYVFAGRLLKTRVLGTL

Oryctolagus cuniculus [7] = assay: Antinociceptive effect in subcutaneously dosed New Zealand rabbit assessed as reversal of carrageenan-induced hyperalgesia administered 2 hrs after carrageenan challenge; format: functional, organism-based
Procedure, shortened: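 Male New Zealand white rabbits (500-700 g), right hind paw injected with lambda carrageenan (3% in saline, 200 µL). Three punctate mechanical withdrawal readings were taken before and at 3 h post-carrageenan. Antagonist was given s.c. at 1 mL/kg, at 2 h (20% Captisol vehicle) or 2.5 h (PBS vehicle, peptide) post-carrageenan. Post minus pre threshold gave a difference score, converted to %MPE with the vehicle group as Emin and 0 as Emax. Analysed by one-factor ANOVA and Dunnett's test.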

[8] = Oral bioavailability in Sprague-Dawley rat at 10 mg/kg, po; format: ADME, organism-based; conditions: in vivo
Procedure, shortened: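 Male Sprague-Dawley rats (225-280 g), cannulated and fasted overnight, were dosed by oral gavage at 10 mg/kg in 1% Tween 80, 2% HPMC, prepared 24-48 h before dosing, n = 3. Jugular blood was sampled over 6 or 8 h. Plasma was analysed by LC-MS/MS and parameters derived noncompartmentally.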

[9] = Volume of distribution at steady state in Sprague-Dawley rat at 1 mg/kg, iv; format: ADME, organism-based; parameters: dose 1 mg/kg, route intravenous; conditions: in vivo, read-out: Vss; procedure, shortened: as §1
Oryctolagus cuniculus [10] = assay: Reduction of DAK10-induced hypotension in subcutaneously dosed New Zealand rabbit blood pressure model; format: functional, organism-based
Procedure, shortened: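 New Zealand white rabbits (2.0-3.0 kg, n = 1/dose) were given LPS 25 µg/kg i.v. 5 h before the study to induce B1 receptors. Under anesthesia, both carotids were catheterized to record mean arterial pressure and to give DAK. Baseline was set by two i.v. bolus injections of 1 µg DAK. Antagonist was then given s.c. (1, 2, 4, 10 or 20 mpk). At 30 and 75 min, blood was drawn for plasma levels and the DAK response was re-measured, expressed as % hypotensive response.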

[11] = Half life in Sprague-Dawley rat at 1 mg/kg, iv; format: ADME, organism-based; parameters: dose 1 mg/kg, route intravenous; conditions: in vivo; procedure, shortened: as §1

Row | clearance [1] [mL/min/kg] | bioavailability [2] [%] | microsomal CLint [3] [µL/min/mg] | microsomal CLint [4] [µL/min/mg] | IC50 (B1 bradykinin receptor [5]) | Ki (B1 bradykinin receptor [6]) | bioavailability [8] [%] | Vd [9] [L/kg] | half-life [11] [h] | SMILES | Activity (Oryctolagus cuniculus [7]) | Activity (Oryctolagus cuniculus [10])
1 | 84.1 | 4 | 390 | 688 | – | – | – | – | – | O=C(C[C@@H](NS(=O)(=O)c1ccc2ccccc2c1)c1ccccc1)N[C@@H]1CCOc2cc(CN3CCCCC3)ccc21 | – | –
2 | 24.8 | – | 216 | – | 10.4 nM (antagonist) | 127 nM (antagonist) | 13 | 4.64 | 2.5 | O=C(C[C@@H](NS(=O)(=O)c1cccc(C(F)(F)F)c1)c1ccc(F)cc1)N[C@@H]1CCOc2cc(CN3CCCCC3)ccc21 | Dose-dependent effect | Dose-dependent effect
